Measurements: ChEMBL document CHEMBL2417509, “Synthesis and biological evaluation of prodigiosene conjugates of porphyrin, estrone and 4-hydroxytamoxifen” (2013)

Columns and labels:
Format in all cases: functional
PC-3 = test: Cytotoxicity against human PC3 cells after 2 days by sulforhodamine B assay; conditions: PC-3, 48 h
Outline: (§1)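 NCI60 multi-dose screen, 59 human tumour lines available. Cells exposed to compound across a 5-log mol/L concentration range for 2 days, then fixed and stained with sulphorhodamine B, optical density read. Growth inhibition calculated against time-zero control and untreated cells. GI50 derived from the dose series, average of two replicates.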

SNB-75 = test: Cytotoxicity against human SNB75 cells after 2 days by sulforhodamine B assay; conditions: SNB-75, 48 h
Outline: (§2)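 NCI DTP NCI60 multi-dose screen (59 human tumour lines available). Cells exposed to compound over a 5-log mol/L concentration range for 2 days, then fixed and stained with sulphorhodamine B, with optical density read. Growth inhibition calculated relative to time-zero cells and untreated cells, giving GI50 (half-maximal growth inhibition concentration). Average of two replicates.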

NCI-H226 = test: Cytotoxicity against human NCI-H226 cells after 2 days by sulforhodamine B assay; conditions: NCI-H226, 48 h; outline: as §1
OVCAR-8 = test: Cytotoxicity against human OVCAR8 cells after 2 days by sulforhodamine B assay; conditions: OVCAR-8, 48 h; outline: as §1
OVCAR-3 = test: Cytotoxicity against human OVCAR3 cells after 2 days by sulforhodamine B assay; conditions: OVCAR-3, 48 h; outline: as §1
Malme-3M = test: Cytotoxicity against human MALME-3M cells after 2 days by sulforhodamine B assay; conditions: 48 h; outline: as §1
HCT-15 = test: Cytotoxicity against human HCT15 cells after 2 days by sulforhodamine B assay; conditions: HCT-15, 48 h; outline: as §1
K562 = test: Cytotoxicity against human K562 cells after 2 days by sulforhodamine B assay; conditions: K562, 48 h; outline: as §1
UACC-62 = test: Cytotoxicity against human UACC62 cells after 2 days by sulforhodamine B assay; conditions: UACC-62, 48 h; outline: as §2
HOP-62 = test: Cytotoxicity against human HOP62 cells after 2 days by sulforhodamine B assay; conditions: HOP-62, 48 h; outline: as §1
[1] = Cytotoxicity against human Hs578T cells after 2 days by sulforhodamine B assay; conditions: Hs-578T, 48 h; outline: as §1
MCF7 = test: Cytotoxicity against human MCF7 cells after 2 days by sulforhodamine B assay; conditions: MCF7, 48 h; outline: as §1
BT-549 = test: Cytotoxicity against human BT549 cells after 2 days by sulforhodamine B assay; conditions: BT-549, 48 h; outline: as §1
ACHN = test: Cytotoxicity against human ACHN cells after 2 days by sulforhodamine B assay; conditions: 48 h; outline: as §1
RPMI-8226 = test: Cytotoxicity against human RPMI8226 cells after 2 days by sulforhodamine B assay; conditions: RPMI-8226, 48 h; outline: as §1
CCRF-CEM = test: Cytotoxicity against human CCRF-CEM cells after 2 days by sulforhodamine B assay; conditions: 48 h; outline: as §1
KM12 = test: Cytotoxicity against human KM12 cells after 2 days by sulforhodamine B assay; conditions: KM12, 48 h; outline: as §1
HL-60(TB) = test: Cytotoxicity against human HL-60(TB) cells after 2 days by sulforhodamine B assay; conditions: HL-60, 48 h
Outline: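 NCI60 multi-dose screen: cells exposed to compound over a 5-log mol/L concentration range for 2 days, then fixed and stained with sulphorhodamine B and optical density read. Growth inhibition calculated relative to time-zero control and untreated cells; GI50 reported as average of two replicates.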

COLO 205 = test: Cytotoxicity against human COLO205 cells after 2 days by sulforhodamine B assay; conditions: COLO 205, 48 h; outline: as §1
SR = test: Cytotoxicity against human SR cells after 2 days by sulforhodamine B assay; conditions: 48 h; outline: as §2
MDA-MB-231 = test: Cytotoxicity against human MDA-MB-231 cells after 2 days by sulforhodamine B assay; conditions: MDA-MB-231, 48 h; outline: as §1
SK-MEL-2 = test: Cytotoxicity against human SK-MEL-2 cells after 2 days by sulforhodamine B assay; conditions: SK-MEL-2, 48 h; outline: as §1
SW-620 = test: Cytotoxicity against human SW620 cells after 2 days by sulforhodamine B assay; conditions: SW-620, 48 h; outline: as §2
UACC-257 = test: Cytotoxicity against human UACC257 cells after 2 days by sulforhodamine B assay; conditions: UACC-257, 48 h; outline: as §2
UO-31 = test: Cytotoxicity against human UO31 cells after 2 days by sulforhodamine B assay; conditions: UO-31, 48 h; outline: as §2
HCC 2998 = test: Cytotoxicity against human HCC2998 cells after 2 days by sulforhodamine B assay; conditions: HCC 2998, 48 h; outline: as §1
SK-MEL-5 = test: Cytotoxicity against human SK-MEL-5 cells after 2 days by sulforhodamine B assay; conditions: SK-MEL-5, 48 h; outline: as §1
RXF 393 = test: Cytotoxicity against human RXF393 cells after 2 days by sulforhodamine B assay; conditions: RXF 393, 48 h; outline: as §1
SK-MEL-28 = test: Cytotoxicity against human SK-MEL-28 cells after 2 days by sulforhodamine B assay; conditions: SK-MEL-28, 48 h; outline: as §1
IGROV-1 = test: Cytotoxicity against human IGROV1 cells after 2 days by sulforhodamine B assay; conditions: IGROV-1, 48 h; outline: as §1
[2] = read-out: LC50 (the source's name)

Structure (SMILES): CC/C(=C(/c1ccc(OCCN(C)C)cc1)c1ccc(OC(=O)CCCCCCCCC(=O)C2=C(C)/C(=C/c3[nH]c(-c4ccc[nH]4)cc3OC)N=C2C)cc1)c1ccccc1
- GI50 (PC-3): 5.89 µM
- LC50 (concentration killing 50% of cells) (PC-3): > 100 µM
- TGI (PC-3): > 100 µM
- GI50 (SNB-75): 4.17 µM
- LC50 (concentration killing 50% of starting cells) (SNB-75): > 100 µM
- TGI (SNB-75): > 100 µM
- GI50 (NCI-H226): > 100 µM
- LC50 (NCI-H226): > 100 µM
- TGI (NCI-H226): > 100 µM
- GI50 (OVCAR-8): 9.12 µM
- LC50 (OVCAR-8): > 100 µM
- TGI (OVCAR-8): > 100 µM
- GI50 (OVCAR-3): 11 µM
- LC50 (OVCAR-3): > 100 µM
- TGI (OVCAR-3): > 100 µM
- GI50 (Malme-3M): 40.7 µM
- LC50 (Malme-3M): > 100 µM
- TGI (Malme-3M): > 100 µM
- GI50 (HCT-15): 5.13 µM
- LC50 (HCT-15): > 100 µM
- TGI (HCT-15): 97.7 µM
- GI50 (K562): 4.57 µM
- LC50 (concentration killing 50% of cells) (K562): > 100 µM
- TGI (K562): > 100 µM
- GI50 (UACC-62): 3.39 µM
- TGI (UACC-62): 18.2 µM
- CC50 (UACC-62; [2]): > 100 µM
- GI50 (HOP-62): 16.9 µM
- TGI (HOP-62): > 100 µM
- CC50 (HOP-62; [2]): > 100 µM
- GI50 [1]: 4.79 µM
- TGI [1]: 85.1 µM
- CC50 [1, 2]: > 100 µM
- GI50 (MCF7): 0.16 µM
- LC50 (concentration giving 50% net cell kill) (MCF7): > 100 µM
- TGI (MCF7): 11 µM
- GI50 (BT-549): 5.25 µM
- LC50 (concentration killing 50% of cells present at time zero) (BT-549): > 100 µM
- TGI (BT-549): > 100 µM
- GI50 (ACHN): 7.76 µM
- LC50 (concentration killing 50% of cells) (ACHN): > 100 µM
- TGI (ACHN): > 100 µM
- GI50 (RPMI-8226): 3.72 µM
- LC50 (concentration killing 50% of cells present at time zero) (RPMI-8226): > 100 µM
- TGI (RPMI-8226): > 100 µM
- GI50 (CCRF-CEM): 0.76 µM
- TGI (CCRF-CEM): > 100 µM
- CC50 (CCRF-CEM; [2]): > 100 µM
- GI50 (KM12): 5.25 µM
- LC50 (KM12): > 100 µM
- TGI (KM12): > 100 µM
- GI50 (HL-60(TB)): 12.3 µM
- TGI (HL-60(TB)): > 100 µM
- CC50 (HL-60(TB); [2]): > 100 µM
- GI50 (COLO 205): 8.13 µM
- LC50 (concentration killing 50% of cells) (COLO 205): > 100 µM
- TGI (COLO 205): 77.6 µM
- GI50 (SR): 4.07 µM
- LC50 (concentration giving 50% net cell kill) (SR): > 100 µM
- TGI (SR): > 100 µM
- GI50 (MDA-MB-231): 3.39 µM
- LC50 (MDA-MB-231): > 100 µM
- TGI (MDA-MB-231): 18.2 µM
- GI50 (SK-MEL-2): 30.9 µM
- LC50 (SK-MEL-2): > 100 µM
- TGI (SK-MEL-2): > 100 µM
- GI50 (SW-620): 3.72 µM
- LC50 (concentration killing 50% of cells) (SW-620): 56.2 µM
- TGI (SW-620): 14.1 µM
- GI50 (UACC-257): 63.1 µM
- TGI (UACC-257): > 100 µM
- CC50 (UACC-257; [2]): > 100 µM
- GI50 (UO-31): 4.47 µM
- LC50 (UO-31): > 100 µM
- TGI (UO-31): > 100 µM
- GI50 (HCC 2998): > 100 µM
- LC50 (50% lethal concentration) (HCC 2998): > 100 µM
- TGI (HCC 2998): > 100 µM
- GI50 (SK-MEL-5): 1.62 µM
- LC50 (concentration killing 50% of cells) (SK-MEL-5): 6.46 µM
- TGI (SK-MEL-5): 3.24 µM
- GI50 (RXF 393): 13.8 µM
- LC50 (concentration killing 50% of cells) (RXF 393): > 100 µM
- TGI (RXF 393): > 100 µM
- GI50 (SK-MEL-28): 43.6 µM
- LC50 (SK-MEL-28): > 100 µM
- TGI (SK-MEL-28): > 100 µM
- GI50 (IGROV-1): 22.9 µM
- LC50 (IGROV-1): > 100 µM
- TGI (IGROV-1): > 100 µM
